Values belong to the compound of their own block, whether it stands above or below them.
How the values were obtained:
[1] = biological target: Kappa-type opioid receptor (Homo sapiens, UniProt P41145); experiment: Binding affinity to human kappa opioid receptor by PDSP assay
[2] = biological target: Metabotropic glutamate receptor 5 (Homo sapiens, UniProt P41594); experiment: Binding affinity to human mGluR5 by PDSP assay
[3] = biological target: Alpha-1D adrenergic receptor (Homo sapiens, UniProt P25100); experiment: Binding affinity to human alpha-1D adrenergic receptor by PDSP assay
Chain of Alpha-1D adrenergic receptor (P25100 whole entry): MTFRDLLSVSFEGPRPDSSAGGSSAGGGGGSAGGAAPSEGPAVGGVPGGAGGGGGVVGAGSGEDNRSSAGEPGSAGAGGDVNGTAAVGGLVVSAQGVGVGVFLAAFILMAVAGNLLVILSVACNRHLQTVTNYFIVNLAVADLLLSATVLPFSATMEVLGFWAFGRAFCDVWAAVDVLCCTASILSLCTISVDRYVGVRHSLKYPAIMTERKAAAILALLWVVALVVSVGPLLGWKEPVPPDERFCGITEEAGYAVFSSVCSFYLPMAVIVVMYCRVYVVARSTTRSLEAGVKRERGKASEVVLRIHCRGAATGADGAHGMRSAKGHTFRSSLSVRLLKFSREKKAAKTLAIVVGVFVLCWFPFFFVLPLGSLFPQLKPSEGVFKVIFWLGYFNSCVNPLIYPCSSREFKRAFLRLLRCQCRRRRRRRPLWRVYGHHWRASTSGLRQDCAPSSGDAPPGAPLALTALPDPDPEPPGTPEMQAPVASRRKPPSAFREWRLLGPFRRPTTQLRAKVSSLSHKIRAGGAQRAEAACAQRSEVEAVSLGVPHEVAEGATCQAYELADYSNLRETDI

[4] = biological target: 5-hydroxytryptamine receptor 1E (Homo sapiens, UniProt P28566); experiment: Binding affinity to human 5-HT1E receptor by PDSP assay
Chain of 5-hydroxytryptamine receptor 1E (P28566 whole entry): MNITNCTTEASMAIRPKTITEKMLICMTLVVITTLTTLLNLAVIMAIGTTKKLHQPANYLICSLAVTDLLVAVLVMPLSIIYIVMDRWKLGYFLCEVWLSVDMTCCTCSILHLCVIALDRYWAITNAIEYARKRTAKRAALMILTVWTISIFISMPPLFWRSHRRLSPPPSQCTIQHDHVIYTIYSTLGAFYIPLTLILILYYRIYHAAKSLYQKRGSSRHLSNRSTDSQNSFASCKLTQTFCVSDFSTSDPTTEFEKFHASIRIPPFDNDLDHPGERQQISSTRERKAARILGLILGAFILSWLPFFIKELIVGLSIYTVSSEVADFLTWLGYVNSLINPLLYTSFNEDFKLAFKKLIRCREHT

[5] = biological target: Muscarinic acetylcholine receptor M1 (Homo sapiens, UniProt P11229); experiment: Binding affinity to human muscarinic M1 receptor by PDSP assay
[6] = biological target: 5-hydroxytryptamine receptor 2B (Homo sapiens, UniProt P41595); experiment: Binding affinity to human 5-HT2B receptor by PDSP assay
[7] = biological target: Muscarinic acetylcholine receptor M3 (Homo sapiens, UniProt P20309); experiment: Binding affinity to human muscarinic M3 receptor by PDSP assay
[8] = biological target: Alpha-1A adrenergic receptor (Homo sapiens, UniProt P35348); experiment: Binding affinity to human alpha-1A adrenergic receptor by PDSP assay
Chain of Alpha-1A adrenergic receptor (P35348 whole entry): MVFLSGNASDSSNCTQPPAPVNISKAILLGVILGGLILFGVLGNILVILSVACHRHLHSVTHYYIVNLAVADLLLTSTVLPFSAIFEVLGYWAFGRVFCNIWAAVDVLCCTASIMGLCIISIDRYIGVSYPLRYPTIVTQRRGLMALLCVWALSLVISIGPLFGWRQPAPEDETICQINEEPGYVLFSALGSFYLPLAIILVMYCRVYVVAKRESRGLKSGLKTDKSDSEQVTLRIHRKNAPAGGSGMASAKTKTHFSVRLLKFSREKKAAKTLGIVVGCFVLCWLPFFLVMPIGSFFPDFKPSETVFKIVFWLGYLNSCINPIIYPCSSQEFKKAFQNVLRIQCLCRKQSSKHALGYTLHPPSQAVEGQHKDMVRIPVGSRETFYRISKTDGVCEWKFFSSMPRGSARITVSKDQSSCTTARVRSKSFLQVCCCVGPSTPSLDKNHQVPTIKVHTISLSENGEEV

[9] = biological target: 5-hydroxytryptamine receptor 7 (Homo sapiens, UniProt P34969); experiment: Binding affinity to human 5-HT7 receptor by PDSP assay
Mu-type opioid receptor = Mu-type opioid receptor (Homo sapiens, UniProt P35372); experiment: Binding affinity to human mu opioid receptor by PDSP assay
[10] = biological target: GABA-A receptor; agonist GABA site; experiment: Binding affinity to human GABAA receptor by PDSP assay; type: protein-complex assay
[11] = biological target: 5-hydroxytryptamine receptor 1A (Homo sapiens, UniProt P08908); experiment: Binding affinity to human 5-HT1A receptor by PDSP assay
[12] = biological target: Muscarinic acetylcholine receptor M5 (Homo sapiens, UniProt P08912); experiment: Binding affinity to human muscarinic M5 receptor by PDSP assay
[13] = biological target: Beta-2 adrenergic receptor (Homo sapiens, UniProt P07550); experiment: Binding affinity to human beta2 adrenergic receptor by PDSP assay
[14] = biological target: Delta-type opioid receptor (Homo sapiens, UniProt P41143); experiment: Binding affinity to human delta opioid receptor by PDSP assay
Histamine H3 receptor = Histamine H3 receptor (Homo sapiens, UniProt Q9Y5N1); experiment: Binding affinity to human histamine H3 receptor by PDSP assay
D(1A) dopamine receptor = D(1A) dopamine receptor (Homo sapiens, UniProt P21728); experiment: Binding affinity to human dopamine D1 receptor by PDSP assay
[15] = biological target: 5-hydroxytryptamine receptor 3A (Homo sapiens, UniProt P46098); experiment: Binding affinity to human 5-HT3 receptor by PDSP assay
[16] = biological target: Beta-1 adrenergic receptor (Homo sapiens, UniProt P08588); experiment: Binding affinity to human beta1 adrenergic receptor by PDSP assay
[17] = biological target: Muscarinic acetylcholine receptor M2 (Homo sapiens, UniProt P08172); experiment: Binding affinity to human muscarinic M2 receptor by PDSP assay
Chain of Muscarinic acetylcholine receptor M2 (P08172 whole entry): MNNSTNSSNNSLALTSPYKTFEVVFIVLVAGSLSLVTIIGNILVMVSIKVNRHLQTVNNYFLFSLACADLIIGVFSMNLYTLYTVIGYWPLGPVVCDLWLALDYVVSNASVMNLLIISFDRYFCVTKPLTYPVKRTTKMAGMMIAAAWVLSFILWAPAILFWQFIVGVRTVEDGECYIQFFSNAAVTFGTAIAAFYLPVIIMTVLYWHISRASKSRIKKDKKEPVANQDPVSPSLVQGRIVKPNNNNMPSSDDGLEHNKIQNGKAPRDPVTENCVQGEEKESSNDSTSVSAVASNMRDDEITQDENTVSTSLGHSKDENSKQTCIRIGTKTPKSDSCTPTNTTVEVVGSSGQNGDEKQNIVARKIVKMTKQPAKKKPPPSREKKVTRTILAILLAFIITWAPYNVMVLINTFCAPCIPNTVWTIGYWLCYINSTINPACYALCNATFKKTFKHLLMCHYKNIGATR

[18] = biological target: 5-hydroxytryptamine receptor 5A (Homo sapiens, UniProt P47898); experiment: Binding affinity to human 5-HT5A receptor by PDSP assay
Chain of 5-hydroxytryptamine receptor 5A (P47898 whole entry): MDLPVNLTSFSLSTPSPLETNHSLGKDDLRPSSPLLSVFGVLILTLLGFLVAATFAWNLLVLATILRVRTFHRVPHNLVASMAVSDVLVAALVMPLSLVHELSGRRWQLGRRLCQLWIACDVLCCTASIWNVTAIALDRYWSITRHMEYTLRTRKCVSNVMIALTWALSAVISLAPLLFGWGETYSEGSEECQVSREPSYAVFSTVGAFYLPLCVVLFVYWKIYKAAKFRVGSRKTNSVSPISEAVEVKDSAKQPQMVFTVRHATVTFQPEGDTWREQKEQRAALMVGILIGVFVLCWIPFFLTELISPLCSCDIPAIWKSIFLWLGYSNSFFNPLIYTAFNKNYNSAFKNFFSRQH

[19] = biological target: Glutamate [NMDA] receptor; experiment: Binding affinity to human NMDA receptor by PDSP assay
D(4) dopamine receptor = D(4) dopamine receptor (Homo sapiens, UniProt P21917); experiment: Binding affinity to human dopamine D4 receptor by PDSP assay
[20] = biological target: 5-hydroxytryptamine receptor 1D (Homo sapiens, UniProt P28221); experiment: Binding affinity to human 5-HT1D receptor by PDSP assay
[21] = biological target: Muscarinic acetylcholine receptor M4 (Homo sapiens, UniProt P08173); experiment: Binding affinity to human muscarinic M4 receptor by PDSP assay
[22] = biological target: Metabotropic glutamate receptor 5 (Rattus norvegicus, UniProt P31424); experiment: Binding affinity to mGluR5 in rat brain; type: tissue-based
Chain of Metabotropic glutamate receptor 5 (Rattus norvegicus, UniProt P31424) (P31424 whole entry): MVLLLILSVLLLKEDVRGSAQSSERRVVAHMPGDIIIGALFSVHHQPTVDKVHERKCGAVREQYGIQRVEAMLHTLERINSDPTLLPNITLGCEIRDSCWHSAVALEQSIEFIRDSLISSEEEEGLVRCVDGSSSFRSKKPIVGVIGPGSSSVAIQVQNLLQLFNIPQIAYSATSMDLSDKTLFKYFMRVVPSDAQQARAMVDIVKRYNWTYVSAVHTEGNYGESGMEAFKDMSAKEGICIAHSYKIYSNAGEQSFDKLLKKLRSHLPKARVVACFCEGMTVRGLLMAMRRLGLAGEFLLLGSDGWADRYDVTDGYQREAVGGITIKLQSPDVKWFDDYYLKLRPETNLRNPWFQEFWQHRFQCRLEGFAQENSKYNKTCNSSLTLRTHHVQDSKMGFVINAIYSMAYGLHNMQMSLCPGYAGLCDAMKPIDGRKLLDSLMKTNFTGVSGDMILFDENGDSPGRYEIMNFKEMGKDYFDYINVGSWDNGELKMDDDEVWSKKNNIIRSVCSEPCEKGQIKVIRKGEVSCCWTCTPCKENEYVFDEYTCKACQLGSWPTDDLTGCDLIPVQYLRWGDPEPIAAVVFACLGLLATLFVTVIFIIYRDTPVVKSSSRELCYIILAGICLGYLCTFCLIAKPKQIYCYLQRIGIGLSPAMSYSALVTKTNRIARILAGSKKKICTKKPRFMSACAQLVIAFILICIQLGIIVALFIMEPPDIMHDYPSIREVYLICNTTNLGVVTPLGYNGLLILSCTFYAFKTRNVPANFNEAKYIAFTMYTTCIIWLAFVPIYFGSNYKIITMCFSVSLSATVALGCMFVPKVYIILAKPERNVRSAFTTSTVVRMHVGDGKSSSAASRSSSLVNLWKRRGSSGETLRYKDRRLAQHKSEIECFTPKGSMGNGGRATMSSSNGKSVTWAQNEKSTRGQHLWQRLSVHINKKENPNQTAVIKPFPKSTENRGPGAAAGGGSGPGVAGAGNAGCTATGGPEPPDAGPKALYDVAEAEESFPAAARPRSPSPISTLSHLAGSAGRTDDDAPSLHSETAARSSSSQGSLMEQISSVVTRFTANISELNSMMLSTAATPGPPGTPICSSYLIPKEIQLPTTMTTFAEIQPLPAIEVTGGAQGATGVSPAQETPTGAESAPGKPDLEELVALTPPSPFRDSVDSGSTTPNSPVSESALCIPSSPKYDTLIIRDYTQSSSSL

[23] = Binding affinity to human sigma-2 receptor by PDSP assay
[24] = biological target: Beta-3 adrenergic receptor (Homo sapiens, UniProt P13945); experiment: Binding affinity to human beta3 adrenergic receptor by PDSP assay
[25] = biological target: Alpha-1B adrenergic receptor (Homo sapiens, UniProt P35368); experiment: Binding affinity to human alpha-1B adrenergic receptor by PDSP assay
[26] = Binding affinity to BZP site in rat brain by PDSP assay; type: tissue-based
[27] = biological target: Alpha-2B adrenergic receptor (Homo sapiens, UniProt P18089); experiment: Binding affinity to human alpha-2B adrenergic receptor by PDSP assay
[28] = biological target: 5-hydroxytryptamine receptor 6 (Homo sapiens, UniProt P50406); experiment: Binding affinity to human 5-HT6 receptor by PDSP assay
[29] = biological target: Alpha-2A adrenergic receptor (Homo sapiens, UniProt P08913); experiment: Binding affinity to human alpha-2A adrenergic receptor by PDSP assay
Chain of Alpha-2A adrenergic receptor (P08913 whole entry): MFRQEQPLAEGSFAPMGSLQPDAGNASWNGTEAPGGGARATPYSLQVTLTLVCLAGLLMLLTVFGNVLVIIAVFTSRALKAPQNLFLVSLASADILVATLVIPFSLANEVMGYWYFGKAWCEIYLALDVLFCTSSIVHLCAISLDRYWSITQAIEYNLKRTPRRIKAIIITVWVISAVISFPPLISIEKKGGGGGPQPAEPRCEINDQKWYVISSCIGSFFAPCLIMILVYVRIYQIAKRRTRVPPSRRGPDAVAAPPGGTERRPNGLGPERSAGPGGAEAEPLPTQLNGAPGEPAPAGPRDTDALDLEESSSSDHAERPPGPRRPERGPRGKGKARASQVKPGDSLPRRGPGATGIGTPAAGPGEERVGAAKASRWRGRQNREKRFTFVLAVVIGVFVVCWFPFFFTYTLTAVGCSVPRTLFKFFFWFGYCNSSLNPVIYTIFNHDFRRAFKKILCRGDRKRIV

[30] = biological target: Alpha-2C adrenergic receptor (Homo sapiens, UniProt P18825); experiment: Binding affinity to human alpha-2C adrenergic receptor by PDSP assay
[31] = biological target: Sodium-dependent noradrenaline transporter (Homo sapiens, UniProt P23975); experiment: Binding affinity to human NET by PDSP assay
Histamine H1 receptor = Histamine H1 receptor (Homo sapiens, UniProt P35367); experiment: Binding affinity to human histamine H1 receptor by PDSP assay
Chain of Histamine H1 receptor (P35367 whole entry): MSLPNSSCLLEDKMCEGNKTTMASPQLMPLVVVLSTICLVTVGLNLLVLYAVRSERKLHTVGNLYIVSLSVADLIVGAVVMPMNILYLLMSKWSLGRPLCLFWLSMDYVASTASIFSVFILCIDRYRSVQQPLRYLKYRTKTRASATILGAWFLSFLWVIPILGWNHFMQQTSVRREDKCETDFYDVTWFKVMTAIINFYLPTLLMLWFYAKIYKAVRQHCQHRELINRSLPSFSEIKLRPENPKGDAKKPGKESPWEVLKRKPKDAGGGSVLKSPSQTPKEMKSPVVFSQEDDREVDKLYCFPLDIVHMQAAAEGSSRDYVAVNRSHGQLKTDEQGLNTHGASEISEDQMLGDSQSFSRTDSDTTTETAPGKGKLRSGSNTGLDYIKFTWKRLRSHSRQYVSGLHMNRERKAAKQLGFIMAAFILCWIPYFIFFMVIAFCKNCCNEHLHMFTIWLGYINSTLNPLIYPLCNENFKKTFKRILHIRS

D(3) dopamine receptor = D(3) dopamine receptor (Homo sapiens, UniProt P35462); experiment: Binding affinity to human dopamine D3 receptor by PDSP assay
[32] = biological target: Sigma non-opioid intracellular receptor 1 (Homo sapiens, UniProt Q99720); experiment: Binding affinity to human sigma-1 receptor by PDSP assay
[33] = biological target: 5-hydroxytryptamine receptor 1B (Homo sapiens, UniProt P28222); experiment: Binding affinity to human 5-HT1B receptor by PDSP assay
Translocator protein = Translocator protein (Homo sapiens, UniProt P30536); experiment: Binding affinity to human TSPO receptor by PDSP assay
Chain of Translocator protein (P30536 whole entry): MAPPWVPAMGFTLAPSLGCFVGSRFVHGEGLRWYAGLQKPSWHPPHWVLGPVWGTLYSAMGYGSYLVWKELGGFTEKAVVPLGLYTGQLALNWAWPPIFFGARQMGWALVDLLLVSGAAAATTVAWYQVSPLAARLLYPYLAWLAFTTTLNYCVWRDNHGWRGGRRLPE

[34] = biological target: 5-hydroxytryptamine receptor 2C (Homo sapiens, UniProt P28335); experiment: Binding affinity to human 5-HT2C receptor by PDSP assay
D(2) dopamine receptor = D(2) dopamine receptor (Homo sapiens, UniProt P14416); experiment: Binding affinity to human dopamine D2 receptor by PDSP assay
Chain of D(2) dopamine receptor (P14416 whole entry): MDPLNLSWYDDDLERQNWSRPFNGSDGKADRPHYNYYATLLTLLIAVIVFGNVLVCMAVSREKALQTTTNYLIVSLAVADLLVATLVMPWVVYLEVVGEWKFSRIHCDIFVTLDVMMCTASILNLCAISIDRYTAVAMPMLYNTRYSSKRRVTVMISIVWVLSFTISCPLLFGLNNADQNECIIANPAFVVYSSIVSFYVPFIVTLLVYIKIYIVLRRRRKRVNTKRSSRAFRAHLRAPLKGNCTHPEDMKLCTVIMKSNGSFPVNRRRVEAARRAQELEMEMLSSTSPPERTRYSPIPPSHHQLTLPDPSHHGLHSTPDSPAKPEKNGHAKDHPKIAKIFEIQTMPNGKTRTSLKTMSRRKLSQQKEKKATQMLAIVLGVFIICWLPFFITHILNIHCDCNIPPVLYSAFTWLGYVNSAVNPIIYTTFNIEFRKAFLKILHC

D(1B) dopamine receptor = D(1B) dopamine receptor (Homo sapiens, UniProt P21918); experiment: Binding affinity to human dopamine D5 receptor by PDSP assay
[35] = biological target: Sodium-dependent serotonin transporter (Homo sapiens, UniProt P31645); experiment: Binding affinity to human SERT by PDSP assay
Brain = experiment: Biodistribution in iv dosed rhesus monkey brain measured at 90 mins by PET analysis relative to control; type: ADME, organism-based, Macaca mulatta; conditions: in vivo, 1.5 h
Outline: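 Baseline scans in rhesus monkey given the [18F] radioligand i.v. (4.6–6.58 mCi; specific activity 1.67–4.18 Ci/μmol at injection). Ketamine 10 mg/kg i.m. induction, then 1.6% isoflurane/98.4% O2, with the head in a stereotaxic frame. microPET Focus 220 scanning for 120 min in 33 frames (30 s–5 min). Regional uptake, including isocontour-delineated cerebellar grey matter, expressed as SUV.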

Ki [1]: > 10 µM | Ki [2]: 7.9 µM | Ki [3]: > 10 µM | Ki [4]: > 10 µM | Ki [5]: > 10 µM | Ki [6]: > 10 µM | Ki [7]: > 10 µM | Ki [8]: > 10 µM | Ki [9]: > 10 µM | Ki (Mu-type opioid receptor): > 10 µM | Ki [10]: > 10 µM | Ki [11]: > 10 µM | Ki [12]: > 10 µM | Ki [13]: > 10 µM | Ki [14]: > 10 µM | Ki (Histamine H3 receptor): > 10 µM | Ki (D(1A) dopamine receptor): > 10 µM | Ki [15]: > 10 µM | Ki [16]: > 10 µM | Ki [17]: > 10 µM | Ki [18]: > 10 µM | Ki [19]: > 10 µM | Ki (D(4) dopamine receptor): > 10 µM | Ki [20]: > 10 µM | Ki [21]: > 10 µM | Ki [22]: 2.1 µM | Ki [23]: > 10 µM | Ki [24]: > 10 µM | Ki [25]: > 10 µM | Ki [26]: > 10 µM | Ki [27]: > 10 µM | Ki [28]: > 10 µM | Ki [29]: > 10 µM | Ki [30]: > 10 µM | Ki [31]: > 10 µM | Ki (Histamine H1 receptor): > 10 µM | Ki (D(3) dopamine receptor): > 10 µM | Ki [32]: > 10 µM | Ki [33]: > 10 µM | Ki (Translocator protein): > 10 µM | Ki [34]: > 10 µM | Ki (D(2) dopamine receptor): > 10 µM | Ki (D(1B) dopamine receptor): > 10 µM | Ki [35]: > 10 µM
Compound: CNc1cc(-c2csc(N(C)C(=O)c3ccc(F)cc3)n2)ncn1

Drug uptake (Brain): 17%
Compound: CC(C)Nc1cc(-c2csc(N(C)C(=O)c3ccc([18F])cc3)n2)ncn1

— ChEMBL document CHEMBL3085643, “Synthesis and evaluation in monkey of [(18)F]4-fluoro-N-methyl-N-(4-(6-(methylamino)pyrimidin-4-yl)thiazol-2-yl)benzamide ([(18)F]FIMX): a promising radioligand for PET imaging of brain metabotropic glutamate receptor 1 (mGluR1)” (J Med Chem, 2013)
